Experimental data reported in ChEMBL document CHEMBL2417493, “Novel cycloalkylthiophene-imine derivatives bearing benzothiazole scaffold: synthesis, characterization and antiviral activity evaluation” (Bioorg Med Chem Lett, 2013).
Converted amounts (≈) assume the structure as drawn. The source made the active and inactive calls. The calls are words filed in the database; no cut-off is given here.

How the values were obtained:
[1] = Cytotoxicity against human HepG2 cells after 72 hrs by MTT assay; format: cell-based
In short: (§1)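 MTT assay on RD (rhabdomyosarcoma), HepG2 and HeLa cell lines. CC50 is the concentration that cut cell viability by 50% relative to 0.1% DMSO-treated mock-control cells. Values are mean and SD of three independent experiments.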

[2] = Cytotoxicity against human HeLa cells after 72 hrs by MTT assay; format: cell-based; in short: as §1
Influenza A virus [3] = assay: Antiviral activity against influenza A virus H1N1 infected in dog MDCK cells assessed as inhibition of virus-induced cytopathogenicity after 48 hrs by crystal violet staining method; format: functional, organism-based
In short: (§2)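 Virus–cell pairings were EV71 in RD, CVB5 in HepG2, ADV7 in HeLa and influenza A H1N1 in MDCK. Compounds were added […], and total infectivity was read by crystal violet staining. EC50 is the concentration reducing viral replication by 50%. Values are mean SD of three independent experiments.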

unidentified adenovirus [4] = assay: Antiviral activity against Adenovirus type 7 infected in human HeLa cells assessed as inhibition of virus-induced cytopathogenicity after 48 hrs by crystal violet staining method; format: functional, organism-based; in short: as §2
Influenza A virus [5] = assay: Antiviral activity against influenza A virus H1N1 infected in dog MDCK cells assessed as inhibition of virus-induced cytopathogenicity at 32 ug/ml after 48 hrs by crystal violet staining method; format: functional, organism-based
In short: (§3)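 Single-concentration screen with these pairings: RD/EV71, HepG2/CVB5, HeLa/ADV7, MDCK/H1N1. Cells were infected and kept 48 h in the presence of compound at one fixed concentration; some EV71 tests used the lower level. Inhibition of virus proliferation was read by crystal violet staining.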

Coxsackievirus B5 [6] = assay: Antiviral activity against Coxsackievirus B5 infected in human HepG2 cells assessed as inhibition of virus-induced cytopathogenicity at 32 ug/ml after 48 hrs by crystal violet staining method; format: functional; in short: as §3
Enterovirus [7] = assay: Antiviral activity against Enterovirus 71 infected in human rhabdomyosarcoma cells assessed as inhibition of virus-induced cytopathogenicity at 32 ug/ml after 48 hrs by crystal violet staining method; format: functional; in short: as §3
unidentified adenovirus [8] = assay: Antiviral activity against Adenovirus type 7 infected in human HeLa cells assessed as inhibition of virus-induced cytopathogenicity at 32 ug/ml after 48 hrs by crystal violet staining method; format: functional; in short: as §3
[9] = Cytotoxicity against human rhabdomyosarcoma cells after 72 hrs by MTT assay; format: cell-based, Rhabdomyosarcoma cell; in short: as §1
Coxsackievirus B5 [10] = assay: Antiviral activity against Coxsackievirus B5 infected in human HepG2 cells assessed as inhibition of virus-induced cytopathogenicity after 48 hrs by crystal violet staining method; format: functional, organism-based; conditions: for EC50: Enterovirus B, HepG2, 48 h; in short: as §2
Enterovirus [11] = assay: Antiviral activity against Enterovirus 71 infected in human rhabdomyosarcoma cells assessed as inhibition of virus-induced cytopathogenicity after 48 hrs by crystal violet staining method; format: functional, organism-based; in short: as §2
[12] = Selectivity index, ratio of CC50 for human HepG2 cells to EC50 for Coxsackievirus B5 infected in human HepG2 cells; format: toxicity, cell-based; conditions: read-out: Ratio CC50/EC50
In short: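 Antiviral pairings were EV71 in RD cells, CVB5 in HepG2 cells and ADV7 in HeLa cells. Compounds were added […], and total infectivity was read by crystal violet staining. EC50 is the concentration that cut viral replication by 50%. CC50 came from MTT relative to 0.1% DMSO mock control. SI = CC50/EC50. Data are from three independent experiments.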

SMILES	CC50 at 72 h [1] [µg/mL]	CC50 at 72 h [2] [µg/mL]	inhibition (INH) (Influenza A virus [3]) [%]	inhibition (INH) (unidentified adenovirus [4]) [%]	inhibition (Influenza A virus [5])	inhibition (Coxsackievirus B5 [6])	inhibition (Enterovirus [7])	inhibition (unidentified adenovirus [8])	CC50 at 72 h [9] [µg/mL]	inhibition (INH) (Coxsackievirus B5 [10]) [%]	inhibition (INH) (Enterovirus [11]) [%]	EC50 (Coxsackievirus B5 [10]) [µg/mL]	selectivity ratio [12]
Clc1ccc(/C=N/c2sc3c(c2-c2nc4ccccc4s2)CCCC3)c(Cl)c1	384 (≈ 865 µM)	542 (≈ 1220 µM)	<50	<50	Active	Active	Active	Active	56.6 (≈ 128 µM)	<50	<50		
Clc1ccccc1/C=N/c1sc2c(c1-c1nc3ccccc3s1)CCCC2	370 (≈ 904 µM)	407 (≈ 996 µM)	<50	<50	Active	Active	Active	Active	332 (≈ 811 µM)	<50	<50		
O=[N+]([O-])c1ccc(/C=N/c2sc3c(c2-c2nc4ccccc4s2)CCCC3)cc1	454 (≈ 1080 µM)	357 (≈ 850 µM)	<50	<50	Active	Active	Active	Active	316 (≈ 754 µM)	<50	<50		
Clc1ccc(/C=N/c2sc3c(c2-c2nc4ccccc4s2)CCC3)cc1	430 (≈ 1090 µM)	380 (≈ 963 µM)	<50	<50	Active	Active	Active	Active	342 (≈ 867 µM)	<50	<50		
Clc1ccc2sc(-c3c(/N=C/C=C/c4ccccc4)sc4c3CCC4)nc2c1	14.9 (≈ 35.4 µM)	200 (≈ 476 µM)	<50	<50	Active	Active	Active	Active	122 (≈ 291 µM)	<50	<50		
Clc1ccc2sc(-c3c(/N=C/C=C/c4ccccc4)sc4c3CCCC4)nc2c1	114 (≈ 262 µM)	150 (≈ 346 µM)	<50	<50	Active	Active	Active	Active	212 (≈ 486 µM)	<50	<50		
Clc1ccccc1/C=N/c1sc2c(c1-c1nc3ccccc3s1)CCC2	180 (≈ 456 µM)	138 (≈ 350 µM)	<50	<50	Active	Active	Active	Active	123 (≈ 312 µM)	<50	<50		
Fc1ccccc1/C=N/c1sc2c(c1-c1nc3ccccc3s1)CCC2	394 (≈ 1040 µM)	355 (≈ 938 µM)	<50	<50	Active	Active	Active	Active	270 (≈ 713 µM)	<50	<50		
O=[N+]([O-])c1ccccc1/C=N/c1sc2c(c1-c1nc3ccccc3s1)CCCC2	393 (≈ 937 µM)	369 (≈ 880 µM)	<50	<50	Active	Active	Active	Active	255 (≈ 609 µM)		<50	11.2 (≈ 26.7 µM)	35
Fc1ccccc1/C=N/c1sc2c(c1-c1nc3ccccc3s1)CCCC2	398 (≈ 1010 µM)	426 (≈ 1090 µM)	<50	<50	Active	Active	Active	Active	319 (≈ 812 µM)	<50	<50		
C(=N\c1sc2c(c1-c1nc3ccccc3s1)CCC2)/c1ccc2c(c1)OCO2	356 (≈ 881 µM)	449 (≈ 1110 µM)	<50	<50	Active	Active	Active	Active	310 (≈ 766 µM)	<50	<50		
C(=C\c1ccccc1)/C=N/c1sc2c(c1-c1nc3ccccc3s1)CCC2	215 (≈ 555 µM)	100 (≈ 259 µM)	<50	<50	Active	Active	Active	Active	122 (≈ 317 µM)	<50	<50		
FC(F)(F)c1ccc(/C=N/c2sc3c(c2-c2nc4ccccc4s2)CCCC3)cc1	361 (≈ 816 µM)	368 (≈ 833 µM)	<50	<50	Active	Active	Active	Active	250 (≈ 566 µM)	<50	<50		
Fc1ccc(/C=N/c2sc3c(c2-c2nc4ccccc4s2)CCC3)cc1	302 (≈ 799 µM)	372 (≈ 984 µM)	<50	<50	Active	Active	Active	Active	290 (≈ 765 µM)		<50	15.5 (≈ 41 µM)	19.4
COc1cc(/C=N/c2sc3c(c2-c2nc4ccccc4s2)CCCC3)cc(OC)c1OC	301 (≈ 648 µM)	448 (≈ 963 µM)	<50	<50	Active	Active	Active	Active	381 (≈ 821 µM)	<50	<50		
Clc1ccc(/C=N/c2sc3c(c2-c2nc4ccccc4s2)CCCC3)cc1	397 (≈ 970 µM)	431 (≈ 1050 µM)	<50	<50	Active	Active	Active	Active	367 (≈ 898 µM)	<50	<50		
Clc1ccc(/C=N/c2sc3c(c2-c2nc4ccccc4s2)CCC3)c(Cl)c1	310 (≈ 722 µM)	345 (≈ 804 µM)	<50	<50	Active	Active	Active	Active	160 (≈ 372 µM)	<50	<50		
